# M1 PAM: human CHRM1 positive allosteric modulation | AID 588819 | 0.088% of 360,000 active | activation, % at 3 µM | P11229 | CHO-K1 hM1, Fluo-8 calcium fluorescence, ACh EC20; 0% = ACh EC20, 100% = maximal ACh; in the data active = activation above about 19%, passing the limit was not always enough
# M5 ag: CHRM5 agonism in calcium assay; P08912; CHO-K1 hM5 cells, Fluo-8 calcium fluorescence; 0% DMSO wells, 100% maximal acetylcholine response; activation, % at 3 µM; 0.19% of 360,000 active;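 active = activation above the run's mean over test compounds plus 3 SD, cut at about 23% in these data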;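 note: signal is peak over basal fluorescence ratio across the kinetic read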
# Target sequence (P08912 whole entry, looked up): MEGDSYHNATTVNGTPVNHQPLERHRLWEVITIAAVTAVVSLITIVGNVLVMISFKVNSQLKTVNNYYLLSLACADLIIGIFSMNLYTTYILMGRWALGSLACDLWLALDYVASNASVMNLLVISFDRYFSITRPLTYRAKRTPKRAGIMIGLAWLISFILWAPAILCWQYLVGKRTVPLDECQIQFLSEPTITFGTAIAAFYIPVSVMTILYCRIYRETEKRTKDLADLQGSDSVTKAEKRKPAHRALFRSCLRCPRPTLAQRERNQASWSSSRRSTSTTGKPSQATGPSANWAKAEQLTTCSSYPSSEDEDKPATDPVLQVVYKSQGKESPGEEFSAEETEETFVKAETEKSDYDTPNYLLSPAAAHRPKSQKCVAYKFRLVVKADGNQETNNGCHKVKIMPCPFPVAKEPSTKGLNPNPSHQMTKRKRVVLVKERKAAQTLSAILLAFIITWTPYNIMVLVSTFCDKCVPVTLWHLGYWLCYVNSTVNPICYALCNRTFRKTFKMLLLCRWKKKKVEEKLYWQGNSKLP
# M1 antag: antagonists of human M1 muscarinic receptor. P11229. CHO-K1 hM1, Fluo-8 calcium fluorescence, ACh EC80 antagonist. inhibition, % at 3 µM. 1.3% of 360,000 active;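 active = percent inhibition above its own plate's cutoff, namely the mean of that plate's compound wells plus 3 SD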;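 note: peak over basal fluorescence ratio during 140 s after agonist addition; 0% = ACh EC80 plus DMSO and 100% = DMSO alone without agonist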
# CHRM5 antagonist: antagonists of human muscarinic M5 receptor (CHRM5); P08912; CHO-hM5 cells, Fluo-8 calcium fluorescence, ACh EC80; inhibition, % at 3 µM; 0.59% of 360,000 active; AID 624040;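 active = inhibition above a per-plate cutoff, the mean of that plate's test compounds plus 3 SD, cut at about 27% in these data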;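 note: 0% = acetylcholine EC80 with DMSO and 100% = DMSO without agonist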
# M5 PAM: potentiates acetylcholine response at human M5 receptor. CHO-K1 hM5, Fluo-8 calcium, ACh EC20 PAM; 0% = ACh EC20, 100% = ACh EC100. activation, % at 3 µM. 0.3% of 360,000 active;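 active = activation above the run cutoff, the mean activation of all test compounds plus 3 SD, cut at about 18% in these data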
#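 system = human M5 receptor in CHO-K1 cells | reagent = EC20 acetylcholine as agonist stimulus | compound dosing = single-point, 3 µM nominal | incubation = Fluo-8 loading 80 min at 37 °C plus 30 min room temperature | detection = Fluo-8 calcium dye fluorescence, kinetic read | benchmarks = low control EC20 acetylcholine (0%), high control EC100 acetylcholine (100%)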
# M1 ag: human M1 muscarinic receptor agonism. 0.33% of 360,000 active. CHO-K1 hM1, Fluo-8 calcium fluorescence, agonist mode; 0% DMSO, 100% acetylcholine EC100. P11229. activation, % at 3 µM;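 active = activation above the run's mean compound activation plus 3 SD, cut at about 16% in these data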;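 note: peak over basal fluorescence ratio within a 140 s kinetic read after compound addition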
# The depositor's hits bear a star; . = not tested or not shown; + = active, no number. In the library only some 2% were active in any assay of this set; here they are far more common.
SMILES,M1 PAM,M5 ag,M1 antag,CHRM5 antagonist,M5 PAM,M1 ag
Cc1cc([N+](=O)[O-])ccc1-c1ccc(/C=N/NC(=O)c2ccc(Br)o2)o1,1,246*,-4,-4,-3,-1
Clc1cccc(CNc2ccn3nc(-c4cccc(OCc5ccccc5)c4)cc3n2)c1,4,3,-12,-1,0,1
O=C(Nc1nccs1)c1ncc(Cl)c(Cl)c1Cl,-3,-3,6,30*,-7,-6
COCCn1c(CN2CCN(c3ccccc3)CC2)nc2c1c(=O)n(C)c(=O)n2C,-13,-1,33*,4,-2,-5
Cn1c(CCN2CCN(c3ccc(F)cc3)CC2)nc2cc(NC(=O)c3ccco3)ccc21,-21,-8,27*,-2,-1,-7
CCN1CCN(c2ncnc3scc(-c4ccc(C)c(C)c4)c23)CC1,-32,-8,85*,46*,-18,-11
CCOC(=O)c1cnc2c(Cl)cccc2c1NCCN(C)C,8,-1,-11,20,45*,0
C=CC[C@@H](CC(=O)NCCO)C(=O)NC[C@H](OC(=O)[C@@H](CC=C)Cc1ccc(F)cc1)c1ccccc1,-31,5,53*,22,-28,-5
O=C(Nc1cc(S(=O)(=O)N2CCCCC2)ccc1O)c1ccccc1NS(=O)(=O)c1ccc(F)cc1,-15,0,15,13,-6,-1
C[C@H](NC(=O)[C@@H]1CCCN1C(=O)[C@@H]1CCCN1C(=O)c1cccs1)c1ccccc1,.,-1,.,-12,12,.
Cc1nccc(-c2cccc(NC(=O)Nc3ccc(Cl)cc3)c2)n1,-14,8,17,28*,-30,3
COc1ccc2c(c1OC)C(=O)N1c3ccccc3C(=O)N(c3ccc(F)cc3)C21 (centres undefined),-5,4,25*,20,-18,2
Oc1c(N=Nc2ccccn2)ccc2ccccc12,3,-7,10,33*,-14,-5
CCN(Cc1ccccc1)C(=O)c1nn(-c2ccc(OC)cc2)c(=O)c2c1c1ccccc1n2C,-19,6,23*,13,-18,-7
CCOC(=O)c1cnc2ccccc2c1NCc1ccco1,-26,-18,92*,15,-28,-8
C=CCn1c(C(C)n2c(-c3cnccn3)nc3ccccc32)nc2ccccc21 (centres undefined),.,-3,.,7,-2,.
CCCCNC(=O)C1CCC(CNS(=O)(=O)c2cccc3nsnc23)CC1 (centres undefined),9,-9,-20,8,2,-3
COc1cccc(-c2cc(NC=O)c3ncc(-c4ccc(C(C)=O)cc4)n3c2)c1,-7,-1,16,7,-12,-3
CCN(CC)S(=O)(=O)c1ccc(C(=O)OCn2nnc3ccccc3c2=O)cc1,-15,7,+,9,-15,-2
CC1(C(=O)NCc2ccccc2)CSCC(=O)N1CC(F)(F)F (centres undefined),.,1,.,-12,8,.
C[C@H](NC(=O)C1CCN(S(=O)(=O)c2ccccc2)CC1)C(=O)NC1CC1,14,3,-14,0,1,2
Cc1ccc(S(=O)(=O)Nc2ccccc2C(=O)Nc2nc(-c3ccc(F)cc3)cs2)cc1,-17,6,35,38*,-18,-1
COc1ccccc1C(C[N+](=O)[O-])c1c(N)n(C)c(=O)n(C)c1=O (centres undefined),13,-2,-10,7,0,-1
COC(=O)C[C@H]1CC[C@@H](NC(=O)c2ccncc2)[C@@H](CO)O1,.,0,.,3,2,.
CC(C)(C)OC(=O)NCc1ccc(CNC(=O)c2nc[nH]c2C(=O)NCc2ccccc2)cc1,-5,-1,9,20,-8,-2
SMILES,M1 PAM,M5 ag,M1 antag,CHRM5 antagonist,M5 PAM,M1 ag
Nc1ncnc2c1ncn2[C@@H]1O[C@H](C(=O)N[C@H](CO)Cc2ccc(O)cc2)[C@@H](O)[C@H]1O,-1,2,-14,4,0,-2
C=CCNC(=O)CN1C(=O)NC(C)(c2ccc(OC)cc2)C1=O (centres undefined),-1,-1,-2,1,4,0
Cc1ccc(S(=O)(=O)NC(=O)C2(C)CCN2C(=O)CCc2ccc(Cl)cc2Cl)cc1 (centres undefined),1,-1,-5,-1,-2,-6
CNc1ncnc2c1ncn2[C@H]1CN(CCOC)C[C@@H](CO)O1,3,1,-13,-4,-1,-2
COc1cccc(CN2CCC2(C)C(=O)NCc2cccc(C(F)(F)F)c2)c1OC (centres undefined),-10,2,11,1,-7,-3
Cc1ccc2c(c1)C(=O)C(=O)N2Cc1ccc(Cl)cc1,10,34*,-6,0,-3,17*
Cc1cccnc1C(NC(=O)C1CCN(Cc2ccccc2)CC1)c1ccc(F)cc1 (centres undefined),0,-3,-7,2,-16,-3
COc1cc(CNC(=O)C2CCCC2)cc(OC)c1OC,27*,-2,-26,-8,9,1
Cc1ccccc1NC(=O)Cc1nc(COC(=O)c2ccc(S(C)(=O)=O)c([N+](=O)[O-])c2)cs1,-26,1,34*,18,-24,-5
COc1ccc(Cl)cc1NC(=O)C(OC)c1ccccc1 (centres undefined),10,-9,-9,-1,10,-5
CC1(C(=O)NS(=O)(=O)c2ccccc2C(F)(F)F)CCN1C(=O)CCc1cccs1 (centres undefined),-1,1,-8,-6,0,-2
O=C(CSc1ncccn1)NC1CCCC1,10,0,-22,-1,0,-1
COC(=O)C1CCN(C2CN(Cc3ccc(F)cc3)S(=O)(=O)C2)CC1 (centres undefined),8,1,-4,-2,2,-4
O=C(C[C@H]1C/C=C\CC[C@H](Cc2ccc(F)cc2)C(=O)O[C@H](c2ccccc2)CNC1=O)N[C@H](CO)Cc1ccccc1,-7,1,14,10,-11,-1
COc1ccc(C(=O)N2CCc3ccccc3C2)cc1S(=O)(=O)N1CCCC1,5,3,-1,8,0,3
CCc1ccc(S(=O)(=O)NCc2ccc(C(=O)NCCN(Cc3ccccc3)C(C)C)cc2)cc1,-33,1,68*,29*,-18,-4
O=C(N/N=C/c1ccccc1Br)c1ccc(CSc2cccc3cccnc23)cc1,10,-3,-8,-4,-4,3
NS(=O)(=O)c1ccc(CCNC(=O)CCCCCn2c(=S)[nH]c3ccc(Br)cc3c2=O)cc1,-9,2,41*,27*,-25,0
N#Cc1ccc(-c2nc3ccc(Br)cc3c(=O)n2O)cc1,1,-2,-9,8,-6,0

# Screening data (PubChem BioAssay)
